From ChEMBL document CHEMBL4118114 (Bioorg Med Chem, 2018) come the findings set out here.

Starred links: 1 amine or outer side, 2 acyl side, 3 side chain; linkers in the order of their positions; H or OH if unused. Positions of bridges follow the written chain, without caps; N, C: chain ends. Non-standard residues stand in square brackets, D forms with d. Residues, ends and D or L forms follow the SMILES beside them. oXylylene = c1ccc(C[*:2])c(C[*:1])c1; X1 = O=C(CCC[*:2])[*:1]; Mpa = O=C(O)CCS

For data set [1], the target named is T1, Vasopressin V1b receptor (Homo sapiens, UniProt P47901).
T1 sequence (P47901 whole entry): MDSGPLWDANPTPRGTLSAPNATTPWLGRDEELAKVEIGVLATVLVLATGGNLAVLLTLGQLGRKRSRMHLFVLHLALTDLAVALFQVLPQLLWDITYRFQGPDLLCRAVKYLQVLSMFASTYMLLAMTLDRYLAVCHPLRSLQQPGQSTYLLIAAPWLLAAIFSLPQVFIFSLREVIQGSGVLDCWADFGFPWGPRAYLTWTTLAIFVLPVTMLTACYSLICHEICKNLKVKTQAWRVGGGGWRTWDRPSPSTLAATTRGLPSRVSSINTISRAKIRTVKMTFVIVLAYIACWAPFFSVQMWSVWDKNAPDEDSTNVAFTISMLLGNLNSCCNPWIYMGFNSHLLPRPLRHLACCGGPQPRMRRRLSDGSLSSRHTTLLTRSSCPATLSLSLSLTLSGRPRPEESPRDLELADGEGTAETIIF
Briefly: Agonist activity at human vasopressin V1b receptor expressed in CHO cells assessed as increase in intracellular calcium flux measured for 5 mins by Fluo-4-AM dye based FLIPR assay. It counts as functional, cell-based. For orientation: A change in cytosolic calcium serves as a functional read-out for many receptors and channels.

Data set [2] deals with T2, Vasopressin V1a receptor (Homo sapiens, UniProt P37288). Briefly: Antagonist activity at human liver vasopressin V1a receptor expressed in CHO cells assessed as inhibition of agonist-induced intracellular calcium flux preincubated for 20 mins followed by AVP addition measured for 5 mins by Fluo-4-AM dye based FLIPR assay. It counts as functional, cell-based. An outline of the steps: (§1)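 CHO cells stably expressing the relevant human receptor, plated 24 h, loaded 60 min with 2 µM Fluo-4-AM and read on FLIPR. […] IC50 came from a variable-slope single-site competition fit of normalized fluorescence. At least 3 runs in duplicate.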

Data set [3] addresses T1, Vasopressin V1b receptor. Briefly: Displacement of [3H]AVP from human vasopressin V1b receptor expressed in HEK293 cell membrane after 1 hr by scintillation counting method. It counts as cell membranes. In general terms: In a radioligand displacement assay an active substance lowers the binding of a labelled ligand.
Data set [4] addresses T3, Vasopressin V2 receptor (Homo sapiens, UniProt P30518). Briefly: Agonist activity at human kidney vasopressin V2 receptor expressed in CHO cells assessed as increase in intracellular calcium flux measured for 5 mins by Fluo-4-AM dye based FLIPR assay. It counts as functional, cell-based. An outline of the steps:
(§2)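 Stably transfected CHO lines, one human receptor each, grown in F-12K with 10% FBS, geneticin 200 µg/mL, 37 °C, 10% CO2. Plated 50,000 cells/well for 24 h, then loaded 60 min with 2 µM Fluo-4-AM. Compound dilution series added on FLIPR and calcium signal recorded 5 min for agonist activity. Each compound tested at least 3 times in duplicate.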

Data set [5] deals with T4, Oxytocin receptor (Homo sapiens, UniProt P30559).
T4 sequence (P30559 whole entry): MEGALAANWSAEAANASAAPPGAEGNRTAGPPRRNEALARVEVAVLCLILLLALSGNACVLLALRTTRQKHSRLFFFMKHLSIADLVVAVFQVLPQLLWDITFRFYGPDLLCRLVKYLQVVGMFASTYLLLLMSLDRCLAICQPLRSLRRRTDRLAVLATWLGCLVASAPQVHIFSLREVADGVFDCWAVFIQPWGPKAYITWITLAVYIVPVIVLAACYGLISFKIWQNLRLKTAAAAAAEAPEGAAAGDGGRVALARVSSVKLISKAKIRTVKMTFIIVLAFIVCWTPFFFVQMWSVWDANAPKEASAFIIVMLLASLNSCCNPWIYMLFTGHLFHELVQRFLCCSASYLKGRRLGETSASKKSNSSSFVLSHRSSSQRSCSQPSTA
Briefly: Displacement of [3H]OT from human mammary gland oxytocin receptor expressed in HEK293 cell membrane after 1 hr by scintillation counting method. It counts as cell membranes. A digest of the protocol: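 Membranes from a stable HEK clone expressing human OTR cloned from mammary gland RNA. Filtration binding with 1 nM final [3H]OT in 50 mM Tris, 5 mM MgCl2, 0.1% BSA, pH 7.4, for 1 h at room temperature. GF/C filters, washed 5 times ice-cold. Ki by Cheng-Prusoff. Three experiments in duplicate.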

The species entered for data set [6] is Homo sapiens. Description: Selectivity index, ratio of IC50 for human liver vasopressin V1a receptor to IC50 for human mammary gland oxytocin receptor.
Data set [7] concerns the target T3, Vasopressin V2 receptor. Description: Antagonist activity at human kidney vasopressin V2 receptor expressed in CHO cells assessed as inhibition of agonist-induced intracellular calcium flux preincubated for 20 mins followed by AVP addition measured for 5 mins by Fluo-4-AM dye based FLIPR assay. It counts as functional, cell-based. A digest of the protocol:
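CHO cells stably expressing the relevant human receptor, plated 24 h, loaded 60 min with 2 µM Fluo-4-AM and read on FLIPR. IC50 came from a variable-slope single-site competition fit of normalized fluorescence. At least 3 runs in duplicate.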

Data set [8] addresses T4, Oxytocin receptor. Description: Antagonist activity at human mammary gland oxytocin receptor expressed in CHO cells assessed as inhibition of agonist-induced intracellular calcium flux preincubated for 20 mins followed by oxytocin addition measured for 5 mins by Fluo-4-AM dye based FLIPR assay. It counts as functional, cell-based. An outline of the steps: as §1
Data set [9] addresses T4, Oxytocin receptor. Description: (§3) Agonist activity at human mammary gland oxytocin receptor expressed in CHO cells assessed as increase in intracellular calcium flux measured for 5 mins by Fluo-4-AM dye based FLIPR assay. It counts as functional, cell-based. A digest of the protocol: as §2
In data set [10] the target is T2, Vasopressin V1a receptor. Description: Displacement of [3H]AVP from human liver vasopressin V1a receptor expressed in HEK293 cell membrane after 1 hr by scintillation counting method. Type of data set: cell membranes. A digest of the protocol: (§4)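 Membranes from transiently transfected HEK293 cells. Receptors were cloned from human liver (V1a) or kidney (V2) RNA. SPA assay with yttrium silicate beads in 50 mM Tris, 120 mM NaCl, 5 mM KCl, 2 mM CaCl2, 10 mM MgCl2. 4 nM [3H]AVP added, compound in 2% DMSO, 1 h at room temperature. Ki by Cheng-Prusoff. Three experiments in duplicate.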

The target of data set [11] is T1, Vasopressin V1b receptor. Briefly: Antagonist activity at human vasopressin V1b receptor expressed in CHO cells assessed as inhibition of agonist-induced intracellular calcium flux preincubated for 20 mins followed by AVP addition measured for 5 mins by Fluo-4-AM dye based FLIPR assay. Type of data set: functional, cell-based. A digest of the protocol:
as §1

For data set [12], the species on record is Homo sapiens. Description: Selectivity index, ratio of Ki for human liver vasopressin V1a receptor to Ki for human mammary gland oxytocin receptor. An outline of the steps:
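Ratio of binding Ki from the radioligand displacement assays, calculated as the strongest AVP receptor subtype binding value divided by the OTR value.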

Data set [13] concerns the target T3, Vasopressin V2 receptor. Briefly: Displacement of [3H]AVP from human kidney vasopressin V2 receptor expressed in HEK293 cell membrane after 1 hr by scintillation counting method. It counts as cell membranes. A digest of the protocol:
as §4

Data set [14] has as its target T2, Vasopressin V1a receptor. Briefly: Agonist activity at human liver vasopressin V1a receptor expressed in CHO cells assessed as increase in intracellular calcium flux measured for 5 mins by Fluo-4-AM dye based FLIPR assay. Type of data set: functional, cell-based. An outline of the steps: as §2
For data set [15], the species on record is Homo sapiens. Description: Selectivity index, ratio of IC50 for human mammary gland oxytocin receptor to IC50 for human liver vasopressin V1a receptor.
For data set [16], the species on record is Homo sapiens. Description: Selectivity index, ratio of Ki for human mammary gland oxytocin receptor to Ki for human liver vasopressin V1a receptor. An outline of the steps: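 Ratio of binding Ki from the radioligand displacement assays, calculated as the OTR binding value divided by the V1a value.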
Data set [17] can be described thus: Thermal stability of the compound at 50 degC at 0.5 mg/ml after 10 days by LC-MS analysis. Type of data set: physicochemical. To be noted: 240 h. A digest of the protocol:
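Peptides dissolved in water at 0.5 mg/mL and held at 50 °C. After 10 days, aliquots were analysed by direct-injection LC-MS. Remaining peptide was expressed as a percentage of the corresponding peak before heating.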

Data set [18] concerns the target T5, Oxytocin receptor (Homo sapiens) (UniProt P30559).
T5 sequence (whole entry): T4 sequence (P30559 whole entry)
The data set is described as §3. Type of data set: functional, cell-based. A digest of the protocol:
as §2

Data set [19] can be described thus: Half life in Sherman rat plasma. Type of data set: ADME, cell-free.

T3 sequence (P30518 whole entry): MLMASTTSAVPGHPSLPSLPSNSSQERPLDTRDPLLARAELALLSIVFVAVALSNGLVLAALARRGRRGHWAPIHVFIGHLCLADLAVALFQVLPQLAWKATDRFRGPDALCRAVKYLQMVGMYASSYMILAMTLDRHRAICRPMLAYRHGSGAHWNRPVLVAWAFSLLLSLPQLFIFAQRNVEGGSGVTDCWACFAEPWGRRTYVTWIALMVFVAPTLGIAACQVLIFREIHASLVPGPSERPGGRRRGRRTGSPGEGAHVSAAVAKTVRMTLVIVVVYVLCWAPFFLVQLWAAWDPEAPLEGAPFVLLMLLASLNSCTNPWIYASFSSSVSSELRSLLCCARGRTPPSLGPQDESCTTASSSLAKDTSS
T2 sequence (P37288 whole entry): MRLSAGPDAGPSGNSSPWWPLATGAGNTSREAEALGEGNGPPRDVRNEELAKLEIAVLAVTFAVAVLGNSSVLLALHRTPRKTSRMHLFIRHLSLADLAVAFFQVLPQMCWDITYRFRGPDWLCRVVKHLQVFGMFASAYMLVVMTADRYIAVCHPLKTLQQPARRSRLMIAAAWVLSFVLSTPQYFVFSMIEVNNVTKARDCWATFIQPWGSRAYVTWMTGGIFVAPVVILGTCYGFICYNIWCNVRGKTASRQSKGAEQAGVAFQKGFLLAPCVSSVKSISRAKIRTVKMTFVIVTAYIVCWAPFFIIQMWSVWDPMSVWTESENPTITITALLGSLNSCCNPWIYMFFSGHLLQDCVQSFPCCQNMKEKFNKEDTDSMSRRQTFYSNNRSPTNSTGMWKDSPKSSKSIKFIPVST

Consider `CC[C@H](C)[C@@H]1NC(=O)[C@H](Cc2ccc(O)cc2)NC(=O)CCSCc2ccccc2CSC[C@@H](C(=O)N2CCC[C@H]2C(=O)N[C@@H](CCCNC(=N)N)C(=O)NCC(N)=O)NC(=O)[C@H](CC(N)=O)NC(=O)[C@H](CCC(N)=O)NC1=O` ([Mpa]YIQNCPRG-NH2; linker 1-6 via oXylylene), for which the EC50 – broadly, the concentration needed to bring the measured effect to its halfway point – at Vasopressin V1b receptor [1] is 9.26 µM; on Vasopressin V2 receptor [4] it was 18.9 µM; on Oxytocin receptor [9] it was above 10 µM; on Vasopressin V1a receptor [14], above 20 µM. In addition, the IC50 (commonly the concentration that inhibits the measured activity by half) on Vasopressin V1a receptor [2] is 0.014 µM; on Vasopressin V2 receptor [7], “Not Active”; on Oxytocin receptor [8] (read-out: IC50), 1.72 µM; at Vasopressin V1b receptor [11], “Not Active”. The Ki – broadly, the equilibrium dissociation constant of an inhibitor or competing ligand from its target – on Vasopressin V1b receptor [3] was above 6 µM; at Oxytocin receptor [5], 0.166 µM; at Vasopressin V1a receptor [10], 0.03 µM; at Vasopressin V2 receptor [13], above 6 µM. Further, the results for the Ratio IC50 in the data set filed under Homo sapiens [6] and in the data set filed under Homo sapiens [15] were 0.008 and 123, respectively. For the same compound, the results for the Ratio Ki in the data set listed under Homo sapiens [12] and in the data set listed under Homo sapiens [16] were 0.2 and 5.5, respectively.

With `CC[C@H](C)[C@@H]1NC(=O)[C@H](Cc2ccc(O)cc2)NC(=O)CCSCc2cccc(c2)CSC[C@@H](C(=O)N2CCC[C@H]2C(=O)N[C@@H](CC(C)C)C(=O)NCC(N)=O)NC(=O)[C@H](CC(N)=O)NC(=O)[C@H](CCC(N)=O)NC1=O`, the EC50 at Vasopressin V1b receptor [1] was 2.97 µM; on Oxytocin receptor [9] it was 0.034 µM; at Vasopressin V1a receptor [14] it was above 20 µM. The IC50 is 4.4 µM on Vasopressin V1a receptor [2], “Not Active” on Oxytocin receptor [8] (cho) and “Not Active” at Vasopressin V1b receptor [11]. In addition, the Ki was above 6 µM at Vasopressin V1b receptor [3], 0.05 µM at Oxytocin receptor [5] and 1.68 µM on Vasopressin V1a receptor [10]. Further, the Stability result in data set [17] is recorded as “Stable”. Besides, in data set [18], the %max amounted to 75%.

For the compound `CC[C@H](C)[C@@H]1NC(=O)[C@H](Cc2ccc(OC)cc2)NC(=O)CCCSC[C@@H](C(=O)N2CCC[C@H]2C(=O)N[C@@H](CC(C)C)C(=O)NCC(N)=O)NC(=O)[C@H](CC(N)=O)NC(=O)[C@H](CCC(N)=O)NC1=O` (Y(Me)IQNCPLG-NH2; linker N-5 via X1), the %max in data set [18] was determined as 45%.

Turning to `CC[C@H](C)[C@@H]1NC(=O)[C@H](Cc2ccc(O)cc2)NC(=O)[C@@H](N)CSSC[C@@H](C(=O)N2CCC[C@H]2C(=O)N[C@@H](CC(C)C)C(=O)NCC(N)=O)NC(=O)[C@H](CC(N)=O)NC(=O)[C@H](CCC(N)=O)NC1=O` [OXYTOCIN], the half-life (commonly the time needed for the level to fall by half in the phase considered) in data set [19] was found to be 3 min.

Turning to `CC[C@H](C)[C@@H]1NC(=O)[C@H](Cc2ccc(O)cc2)NC(=O)CCSCc2ccccc2CSC[C@@H](C(=O)N2CCC[C@H]2C(=O)N[C@@H](CC(C)C)C(=O)NCC(N)=O)NC(=O)[C@H](CC(N)=O)NC(=O)[C@H](CCC(N)=O)NC1=O`, the concentration for a half-maximal effect (EC50) at Vasopressin V1b receptor [1] is 8.3 µM; on Vasopressin V1a receptor [14], above 20 µM. In addition, the IC50 at Vasopressin V1a receptor [2] is 0.035 µM; at Oxytocin receptor [8] (cho), “Not Active”; on Vasopressin V1b receptor [11], “Not Active”. For the same compound, the inhibition constant (Ki) on Vasopressin V1b receptor [3] is above 6 µM; on Oxytocin receptor [5], 0.22 µM; on Vasopressin V1a receptor [10], 0.069 µM.
